Measurements from ChEMBL document CHEMBL4725432, “Dethioacylation by Sirtuins 1-3: Considerations for Drug Design Using Mechanism-Based Sirtuin Inhibition” (ACS Med Chem Lett, 2020).
Activity calls are given as the source filed them. The rule behind the calls is not given here. Residues, ends and D or L forms follow the SMILES beside them. *: point of attachment. AMC = Cc1cc(=O)oc2cc(N*)ccc12; Cbz = O=C(OCc1ccccc1)*; Propionyl = CCC(=O)*; NHiPr = CC(C)N*

Assays:
HEK293 = assay: Inhibition of deacetylation activity in HEK293 cell lysate incubated with substrate for 2 hrs at 50 uM measured after 90 mins by fluorescence assay; format: functional, subcellular; settings: Homo sapiens
In short: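 Fluorogenic thioacyl or acyl lysine-AMC substrates incubated with fresh HEK293 cell lysate (~65 μg). Deacylation measured by fluorescence. Two independent experiments in duplicate, standard deviation.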

[1] = target: T1, NAD-dependent protein deacetylase sirtuin-1 (Homo sapiens) (UniProt Q96EB6); assay: Inhibition of human N-terminal GST-tagged SIRT1 (193 to 741 residues) expressed in Escherichia coli preincubated with NAD+ for 30 mins using Ac-Gln-Pro-Lys-Lys(Ac)-AMC (oxo-10) as substrate at 1 to 100 uM measured after 90 mins by fluorescence assay; settings: dose microM 1-100, time 120.0 min
T1 sequence (whole entry): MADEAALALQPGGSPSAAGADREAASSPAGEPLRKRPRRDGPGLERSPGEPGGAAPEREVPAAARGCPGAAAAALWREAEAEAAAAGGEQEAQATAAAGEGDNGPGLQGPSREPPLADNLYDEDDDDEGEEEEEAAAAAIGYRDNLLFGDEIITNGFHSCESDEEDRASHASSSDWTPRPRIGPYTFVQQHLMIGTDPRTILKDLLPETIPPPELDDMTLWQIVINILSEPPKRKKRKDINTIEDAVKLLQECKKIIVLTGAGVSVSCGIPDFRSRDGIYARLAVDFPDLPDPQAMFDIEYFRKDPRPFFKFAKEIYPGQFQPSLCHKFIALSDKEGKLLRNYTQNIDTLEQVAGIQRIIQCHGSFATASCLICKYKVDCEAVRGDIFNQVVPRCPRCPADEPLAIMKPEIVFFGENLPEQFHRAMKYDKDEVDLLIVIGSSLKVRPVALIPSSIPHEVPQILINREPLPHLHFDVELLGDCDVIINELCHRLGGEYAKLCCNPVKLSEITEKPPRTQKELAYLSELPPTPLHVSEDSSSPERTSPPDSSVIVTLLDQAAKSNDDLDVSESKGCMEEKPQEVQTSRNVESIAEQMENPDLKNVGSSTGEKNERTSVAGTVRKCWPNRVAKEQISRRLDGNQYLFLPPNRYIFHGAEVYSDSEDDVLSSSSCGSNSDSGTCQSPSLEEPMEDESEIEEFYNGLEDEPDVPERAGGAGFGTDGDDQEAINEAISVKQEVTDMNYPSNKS
In short: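 Recombinant SIRT1 (100 nM) preincubated 30 min with compound, either with or without NAD+ (500 μM), before the fluorogenic deacetylation read-out. Single-dose %-inhibition. Two independent experiments in duplicate, standard deviation.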

[2] = target: T2, NAD-dependent protein deacetylase sirtuin-3, mitochondrial (Homo sapiens) (UniProt Q9NTG7); assay: Inhibition of human recombinant N-terminal GST-tagged SIRT3 (102 to 399 residues) deacetylation activity in presence of substrate and NAD+ at 15 uM after 60 mins measured by reversed-phase UPLC-MS analysis relative to control
T2 sequence (whole entry): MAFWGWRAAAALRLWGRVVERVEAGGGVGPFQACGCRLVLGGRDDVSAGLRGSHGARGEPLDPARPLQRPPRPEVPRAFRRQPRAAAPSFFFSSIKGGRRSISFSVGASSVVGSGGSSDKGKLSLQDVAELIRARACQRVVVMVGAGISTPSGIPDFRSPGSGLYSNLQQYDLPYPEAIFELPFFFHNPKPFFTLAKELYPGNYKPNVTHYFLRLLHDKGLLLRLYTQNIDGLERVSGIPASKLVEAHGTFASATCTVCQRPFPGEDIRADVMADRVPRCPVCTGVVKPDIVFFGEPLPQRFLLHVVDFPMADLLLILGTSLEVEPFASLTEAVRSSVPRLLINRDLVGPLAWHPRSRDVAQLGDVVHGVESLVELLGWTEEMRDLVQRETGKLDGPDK

[3] = target: T3, NAD-dependent protein deacetylase sirtuin-1 (Homo sapiens, UniProt Q96EB6); assay: Inhibition of human recombinant SIRT1 expressed in Escherichia coli in presence of acyl peptide acetyl-H3K9 as substrate incubated for 5 mins by HPLC analysis
T3 sequence (Q96EB6 whole entry): T1 sequence (whole entry)

[4] = target: T4, NAD-dependent protein deacetylase sirtuin-2 (Homo sapiens) (UniProt Q8IXJ6); assay: Inhibition of human recombinant SIRT2 expressed in Escherichia coli in presence of acyl peptide acetyl-H3K9 as substrate at 100 uM incubated for 5 mins by HPLC analysis relative to control
T4 sequence (whole entry): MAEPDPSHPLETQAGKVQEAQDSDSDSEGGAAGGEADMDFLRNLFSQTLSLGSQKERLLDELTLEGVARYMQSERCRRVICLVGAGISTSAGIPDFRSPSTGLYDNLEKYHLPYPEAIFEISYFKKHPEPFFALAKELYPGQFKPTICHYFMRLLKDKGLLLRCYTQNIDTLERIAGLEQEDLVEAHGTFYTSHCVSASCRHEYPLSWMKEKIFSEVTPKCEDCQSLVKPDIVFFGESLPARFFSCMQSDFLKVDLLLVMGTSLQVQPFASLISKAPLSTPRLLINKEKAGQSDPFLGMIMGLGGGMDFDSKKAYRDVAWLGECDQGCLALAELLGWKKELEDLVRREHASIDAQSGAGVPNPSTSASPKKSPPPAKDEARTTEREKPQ

[5] = target: T2, NAD-dependent protein deacetylase sirtuin-3, mitochondrial (Homo sapiens); assay: Inhibition of human recombinant SIRT3 expressed in Escherichia coli BL21 in presence of acyl peptide acetyl-H3K9 as substrate at 100 uM incubated for […] mins by HPLC analysis relative to control; settings: time 5.0 min
[6] = target: T1, NAD-dependent protein deacetylase sirtuin-1 (Homo sapiens); assay: Inhibition of human recombinant N-terminal GST-tagged SIRT1 (193 to 741 residues) deacetylation activity in presence of substrate and NAD+ at 15 uM after 60 mins by reversed-phase UPLC-MS analysis relative to control
[7] = target: T3, NAD-dependent protein deacetylase sirtuin-1; assay: Inhibition of human recombinant N-terminal GST-tagged SIRT1 (193 to 741 residues) expressed in Escherichia coli using Ac-Gln-Pro-Lys-Lys(Ac)-AMC (oxo-10) as substrate by fluorescence assay
[8] = target: T5, NAD-dependent protein deacetylase sirtuin-2 (Homo sapiens, UniProt Q8IXJ6); assay: Inhibition of human C-terminal His-tagged SIRT2 (50 to 356 residues) expressed in Escherichia coli using Ac-Gln-Pro-Lys-Lys(pro)-AMC (oxo-11) as substrate by fluorescence assay
T5 sequence (Q8IXJ6 whole entry): T4 sequence (whole entry)

[9] = target: T2, NAD-dependent protein deacetylase sirtuin-3, mitochondrial (Homo sapiens); assay: Inhibition of human N-terminal GST-tagged SIRT3 (102 to 399 residues) expressed in Escherichia coli using Ac-Gln-Pro-Lys-Lys(but)-AMC (oxo-12) as substrate at 100 uM by fluorescence assay relative to control
[10] = Metabolic stability of compound in human serum assessed as half life incubated for >10 mins measured after 90 mins by HPLC analysis; format: ADME, cell-free
[11] = Metabolic stability of compound in human serum assessed as drug degradation incubated for >10 mins measured after 90 mins by HPLC analysis; format: ADME, cell-free; settings: 1.5 h
[12] = target: T1, NAD-dependent protein deacetylase sirtuin-1 (Homo sapiens); assay: Inhibition of SIRT1 in HEK293 cells assessed as increase in p53 acetylation co-treated with TSA at 25 uM for 6 hrs by western blot analysis; format: cell-based
In short: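 HEK293 cells exposed 6 h to compound at 25 μM together with TSA (1 μM). Whole-cell lysates immunoblotted for Ac-p53 (K382) and total p53. Ratio Ac-p53/p53 normalized to DMSO control. Two independent experiments in duplicate, SEM.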

[13] = target: T1, NAD-dependent protein deacetylase sirtuin-1 (Homo sapiens); assay: Inhibition of human recombinant N-terminal GST-tagged SIRT1 (193 to 741 residues) deacetylation activity in presence of substrate and NAD+ at 15 uM after 15 mins by reversed-phase UPLC-MS analysis relative to control; design: scale not given: the % may be the effect or the level left
[14] = target: T4, NAD-dependent protein deacetylase sirtuin-2 (Homo sapiens); assay: Inhibition of human recombinant C-terminal His-tagged SIRT2 (50 to 356 residues) deacetylation activity in presence of substrate and NAD+ incubated for 60 mins measured after 90 mins by fluorescence assay
In short: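 Recombinant SIRT2 (100 nM or 250 nM) incubated with fluorogenic thioacyl or oxo lysine-AMC substrates plus NAD+. Deacylation read by fluorescence. Two independent experiments in duplicate, standard deviation.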

[15] = target: T4, NAD-dependent protein deacetylase sirtuin-2 (Homo sapiens); assay: Inhibition of human recombinant C-terminal His-tagged SIRT2 (50 to 356 residues) deacetylation activity in presence of substrate and NAD+ at 15 uM incubated 15 to 60 mins by reversed-phase UPLC-MS analysis; settings: time min 15-60
[16] = target: T4, NAD-dependent protein deacetylase sirtuin-2 (Homo sapiens); assay: Inhibition of human C-terminal His-tagged SIRT2 (50 to 356 residues) expressed in Escherichia coli using Ac-Gln-Pro-Lys-Lys(pro)-AMC (oxo-11) as substrate at 10 uM by fluorescence assay relative to control
[17] = target: T2, NAD-dependent protein deacetylase sirtuin-3, mitochondrial (Homo sapiens); assay: Inhibition of human N-terminal GST-tagged SIRT3 (102 to 399 residues) expressed in Escherichia coli using Ac-Gln-Pro-Lys-Lys(but)-AMC (oxo-12) as substrate at 10 uM by fluorescence assay relative to control

## CCCC(=S)NCCCC[C@H](NC(=O)[C@H](CCCCN)NC(=O)[C@@H]1CCCN1C(=O)[C@H](CCC(N)=O)NC(C)=O)C(=O)Nc1ccc2c(C)cc(=O)oc2c1
HEK293
  Activity: Active

## CCCC(=S)NCCCC[C@H](NC(=O)OCc1ccccc1)C(=O)Nc1ccccc1
[1]
  inhibition: inactive
[2]
  inhibition: inactive
[3]
  IC50: 12000 nM
[4]
  inhibition: 88%
[5]
  inhibition: 23%
[6]
  inhibition: inactive

## CCCC(=S)NCCCC[C@H](NC(=O)OCc1ccccc1)C(=O)N[C@@H](Cc1c[nH]c2ccccc12)C(=O)NC(C)C
[7]
  IC50: 540 nM
[8]
  IC50: 440 nM
[1]
  inhibition: Active
[2]
  inhibition: inactive
[9]
  inhibition: 10%
[6]
  inhibition: inactive

## CNC(=S)NCCCC[C@H](NC(=O)OCc1ccccc1)C(=O)N[C@@H](Cc1c[nH]c2ccccc12)C(=O)NC(C)C
[1]
  inhibition: Active
[10]
  half-life: < 1 h
[11]
  Activity: Not Active
[12]
  inhibition: Active

## CC(=O)NCCCC[C@H](NC(=O)OCc1ccccc1)C(=O)N[C@@H](Cc1c[nH]c2ccccc12)C(=O)NC(C)C (Cbz-Lys(Ac)-Trp-NHiPr)
[13]
  Activity: > 80%
[2]
  inhibition: 54%
[14]
  inhibition: inactive
[15]
  inhibition: inactive

## CC(C)NC(=O)[C@H](Cc1c[nH]c2ccccc12)NC(=O)[C@H](CCCCNC(N)=S)NC(=O)OCc1ccccc1
[7]
  IC50: 980 nM
[16]
  inhibition: 28%
[17]
  inhibition: 2%
[1]
  inhibition: Active
[10]
  half-life: > 7 h

## CC(=O)NCCCC[C@H](NC(=O)[C@H](CCCCN)NC(=O)[C@@H]1CCCN1C(=O)[C@H](CCC(N)=O)NC(C)=O)C(=O)Nc1ccc2c(C)cc(=O)oc2c1 (Ac-QPKK(Ac)-{AMC})
[14]
  inhibition: Active
HEK293
  Activity: Active

## CCC(=O)NCCCC[C@H](NC(=O)[C@H](CCCCN)NC(=O)[C@@H]1CCCN1C(=O)[C@H](CCC(N)=O)NC(C)=O)C(=O)Nc1ccc2c(C)cc(=O)oc2c1 (Ac-QPKK(Propionyl)-{AMC})
[14]
  inhibition: Active
HEK293
  Activity: Active

## CCC(=S)NCCCC[C@H](NC(=O)[C@H](CCCCN)NC(=O)[C@@H]1CCCN1C(=O)[C@H](CCC(N)=O)NC(C)=O)C(=O)Nc1ccc2c(C)cc(=O)oc2c1
HEK293
  Activity: Active
